# Screens from PubChem BioAssay.
# SR-BI DiI-HDL act – SR-BI HDL lipid transfer activation; CHO ldlA[mSR-BI] cells, DiI-HDL uptake fluorescence, 3 h; 100 = double the neutral-control signal; activation, % at 12.5 µM; 320,000 compounds, 0.096% hits; AID 504775;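 active = mean replicate activation of at least 60% and every replicate at or above 60%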
#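 Test system: SR-BI-overexpressing, LDLR-lacking CHO cells; Medium: Ham's F12 with 0.5% BSA, HEPES 25 mM, pH 7.4; Schedule: 3 h, 37 °C; Technique: bottom-read fluorescence, 550/595 nm.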
# ARNT-TACC3 inh – disruptors of human ARNT/TACC3 interaction | Q9Y6A5 | AlphaScreen His-ARNT PAS-B/GST-TACC3 binding, luminescence; TACC3 fragment carries E629A point mutation | inhibition, % at 9.99 µM | 390,000 compounds, 0.66% hits | AID 623870;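 active = mean inhibition of replicates at least 50% and at least half of replicates each reaching 50%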
# miR-122 sensor – blocks miR-122 activity in Huh7 sensor cells; Huh7 miR-122 Renilla luciferase sensor, 48 h; neutral wells = 0, positive control = 100; activation (reporter increase), % at 12.5 µM; 340,000 compounds, 0.3% hits; AID 602342;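 active = mean replicate activation score at least 90 and every replicate individually at or above 90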;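 also: higher luciferase means less miR-122 activity so hits act as miR-122 inhibitors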
# CAL PDZ FP-1 – inhibitors of human CAL PDZ peptide binding | Q9HD26 | purified CAL PDZ, TMR-peptide fluorescence polarization, 1 h | inhibition, % at 20 µM | 330,000 compounds, 0.02% hits | AID 504414;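 active = highest replicate inhibition of at least 40%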
#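 Test system: tagged CAL PDZ domain / Buffer or medium: sodium phosphate/NaCl buffer pH 7.4 with TCEP, IgG, Thesit / Reagent: TMR-labelled reporter peptide T*-PRC34 bound in PDZ groove / Compound dosing: single point, 20 µM / Schedule: 1 h incubation at room temperature before polarization reading / Technique: fluorescence polarization (mP) / Benchmarks: unlabelled peptide, DMSO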
# CAL PDZ FP-2 – inhibitors of human CAL PDZ peptide binding; purified CAL PDZ, TMR-peptide fluorescence polarization, 1 h; inhibition, % at 24.9 µM; 300,000 compounds, 0.92% hits;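 active = mean inhibition of at least 30% with at least half of replicates also reaching 30%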
# SR-BI DiI inh – mouse SR-BI HDL lipid transfer inhibition; 320,000 compounds, 0.96% hits; AID 488896; ldlA[mSR-BI] CHO cells, DiI-HDL uptake fluorescence, 3 h; inhibition, % at 12.5 µM;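 active = mean replicate inhibition of at least 70% and a set share of replicates each scoring 70 or more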
# Target sequence (Q61009 whole entry, looked up): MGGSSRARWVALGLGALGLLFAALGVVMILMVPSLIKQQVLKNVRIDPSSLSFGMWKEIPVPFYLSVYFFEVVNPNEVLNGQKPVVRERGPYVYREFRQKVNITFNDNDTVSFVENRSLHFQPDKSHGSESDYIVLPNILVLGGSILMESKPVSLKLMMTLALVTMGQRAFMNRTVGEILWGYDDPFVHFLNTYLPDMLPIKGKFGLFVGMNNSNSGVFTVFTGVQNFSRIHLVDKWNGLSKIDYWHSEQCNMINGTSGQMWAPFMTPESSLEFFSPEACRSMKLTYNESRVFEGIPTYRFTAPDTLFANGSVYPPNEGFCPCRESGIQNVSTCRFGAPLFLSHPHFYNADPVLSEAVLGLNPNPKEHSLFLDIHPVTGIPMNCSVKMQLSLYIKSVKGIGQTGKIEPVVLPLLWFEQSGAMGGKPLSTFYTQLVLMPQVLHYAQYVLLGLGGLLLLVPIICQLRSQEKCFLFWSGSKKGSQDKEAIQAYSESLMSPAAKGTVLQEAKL
# Hits are given with their value; n = inactive; x = no result given; [ ] = dose if it differs, or a comment. Hits are enriched below; roughly 2.1% of the tested compounds scored in any of these assays.
SMILES,SR-BI DiI-HDL act,ARNT-TACC3 inh,miR-122 sensor,CAL PDZ FP-1,CAL PDZ FP-2,SR-BI DiI inh
NC1=NC2(CCCCC2)N=C(Nc2ccc(F)cc2F)N1,n,n,n,n,x,n
CCN(CC)S(=O)(=O)c1ccc(N2CCOCC2)c(NC(=O)c2cc([N+](=O)[O-])ccc2Cl)c1,n,n,x,n,40,n
Cc1ccc(S(=O)(=O)N(C)C[C@@H]2Oc3c(NS(C)(=O)=O)cccc3C(=O)N([C@H](C)CO)C[C@H]2C)cc1,x,n,n,x,x,x
Cc1ccc(S(=O)(=O)Nc2ccc3c(c2)CC(=O)N([C@@H](C)CO)C[C@H](C)[C@H](CN(C)C(=O)NC2CCCCC2)O3)cc1,x,n,n,x,x,x
CC(=NNc1nc2ccccc2o1)c1ncccn1,n,62,n,n,n,n
Oc1ccc(/C=N/NC(=S)Nc2cccnc2)c(O)c1O,n,64,n,n,n,n
O=C(Nc1c2c(nn1-c1ccccc1)CS(=O)C2)c1ccc(S(=O)(=O)N2CCOCC2)cc1 (stereo not drawn),n,n,x,n,n,n
O=[N+]([O-])c1cc(Cl)c(O)c2ncccc12,n,57.1,n,n,n,n
Fc1ccc(-n2nnc(-c3cccnc3Cl)n2)cc1,n,n,n,n,n,n
COc1ccc(/C=N/Nc2cc(N3CCOCC3)ncn2)c(OC)c1,n,n,x,n,n,n
COCc1cn(CC[C@H]2CC[C@H](NC(=O)c3ccccc3)[C@@H](CO)O2)nn1,x,n,x,x,x,x
S=C(Nc1ccccc1Cl)NC1CCCCCC1,n,n,149,n,x,n
Cc1sc2nc(CN3CCN(c4ccc(O)cc4)CC3)[nH]c(=O)c2c1C,n,n,x,n,45,n
COc1cccc(CN2CC(C(=O)NCCCc3ccncc3)CCC2=O)c1 (stereo not drawn),n,n,n,n,n,n
CO[C@H]1CN(C)C(=O)c2ccc(NC(=O)C3CC3)cc2OC[C@H](C)N(Cc2cncnc2)C[C@@H]1C,x,x,n,x,x,x
CN1c2ccc(C3=CCCCC3)cc2[C@@H]2[C@@H](CCN2C(=O)Nc2ccc(F)cc2)[C@@H]1CO,x,n,n,x,x,x
Oc1cc(NCCc2cccnc2)cc2cccnc12,n,73,n,n,n,n
Cc1ccc(NC2=C(N3CCOCC3)C(=O)c3ccccc3C2=O)cc1,n,62,n,n,n,n
CCCc1c(C(=O)N/N=C/c2ccc(C)o2)nnn1-c1nonc1N,x,x,n,x,x,x
Cc1ccc(NC(=O)c2ccc3c(=O)n4c(nc3c2)CCC4)cc1S(=O)(=O)N(C)C,n,n,n,n,n,75
O=C1OC(CO)CN1Cc1ccccc1 (stereo not drawn),n,n,n,x,58,n
CCCC#Cc1cnc2c(c1)C(=O)N([C@@H](C)CO)C[C@H](C)[C@H](CN(C)C(=O)c1ccc(F)cc1)O2,x,n,n,x,x,x
S=c1[nH]nc(-c2ccccn2)n1/N=C/c1ccc(Br)s1,n,99.3,x,n,n,n
Cc1ccc(S(=O)(=O)N(C)C[C@@H]2OCCCC[C@H](C)Oc3ccc(NC(=O)Nc4c(C)noc4C)cc3C(=O)N([C@@H](C)CO)C[C@H]2C)cc1,x,n,n,x,x,x
CN1CCN(c2nc(-c3ccccc3)ncc2S(=O)(=O)c2ccccc2)CC1,n,n,x,n,n,n
SMILES,SR-BI DiI-HDL act,ARNT-TACC3 inh,miR-122 sensor,CAL PDZ FP-1,CAL PDZ FP-2,SR-BI DiI inh
O=C(c1noc2c1CCCC2)N1CCCC(N2CCN(c3ccccc3F)CC2)C1 (stereo not drawn),n,n,n,n,n,73
C[C@@H]1CCCCO[C@@H](CN(C)Cc2ccc(C(F)(F)F)cc2)[C@H](C)CN([C@H](C)CO)C(=O)c2cc(NS(=O)(=O)c3ccccc3)ccc2O1,x,n,n,x,x,x
O=[N+]([O-])c1ccc(N/N=C/c2ccc(O)c(O)c2O)c(S(=O)(=O)N2CCOCC2)c1,n,n,x,x,n,108.1
Cc1cc(C)n(-c2nnc(C)n2N)n1,n,n,n,n,n,n
C[C@H](CO)N1C[C@H](C)[C@@H](CN(C)Cc2ccc3c(c2)OCO3)Oc2ccc(NC(=O)C3CC3)cc2C1=O,x,n,n,x,x,x
Fc1ccc(-c2nc(-c3cccs3)no2)cc1,x,n,x,n,n,x
Cc1noc(C)c1S(=O)(=O)Nc1ccc2c(c1)C(=O)N([C@H](C)CO)C[C@H](C)[C@H](CN(C)CC1CC1)OCCCC[C@H](C)O2,x,n,n,x,x,x
COc1ccc2sc(-c3ccc(N(C)C)cc3)c(-c3cnc(OC)nc3)c2c1,n,n,n,n,n,82
COCC(=O)Nc1ccc2c(c1)[C@H]1C[C@@H](CC(=O)NCCN3CCCCC3)O[C@H](CO)[C@H]1O2,x,x,n,x,x,x
Cc1ccccc1S(=O)(=O)NCC[C@H]1CC[C@@H](NC(=O)C2CCOCC2)[C@H](CO)O1,x,n,n,x,x,x
CC1CCN(CCn2c(=S)[nH]c3cc4c(cc3c2=O)OCO4)CC1,n,n,n,n,n,n
Cc1cc(C)c(S(=O)(=O)N2CCN(C(=O)c3c(C)nn(-c4ccccc4)c3Cl)CC2)c(C)c1,n,n,n,n,n,78
Cc1cc(C)nc(NCC(O)CNc2ccccc2C)n1 (stereo not drawn),n,n,n,n,62,n
C[C@@H]1CN([C@@H](C)CO)C(=O)Cc2cc(NS(=O)(=O)c3cn(C)cn3)ccc2O[C@@H]1CN(C)C(=O)Nc1ccc(F)cc1,x,n,n,x,x,x
O=C(CSc1nc2ccc([N+](=O)[O-])cc2[nH]1)NC1CCCCCC1,n,n,328,n,n,n
Clc1ccc(Nc2nc(-c3cccnc3)cs2)cc1,n,n,x,n,n,n
Cc1noc(C)c1NC(=O)Nc1ccc2c(c1)C(=O)N([C@@H](C)CO)C[C@H](C)[C@@H](CN(C)C(=O)Nc1ccccc1)OCCCC[C@H](C)O2,x,n,n,x,x,x
O=C(CSc1nc(-c2ccc(F)cc2)cc(C(F)(F)F)n1)NCCN1CCOCC1,n,n,x,n,n,73.0
CC(Sc1nc(-c2ccccc2)cc(C(F)(F)F)n1)C(=O)NCCN1CCOCC1 (stereo not drawn),n,n,n,n,n,73.4
COc1ccc(OCCSc2nnc(C(C)NC(=O)c3ccccc3F)n2C)cc1 (stereo not drawn),n,n,x,n,106.5,n
Cc1ccnc(SC2CC(=O)N(c3ccc(F)cc3)C2=O)n1 (stereo not drawn),344,n,n,n,n,n
CCC(=O)Nc1ccc2c(c1)C(=O)N(C)C[C@H](OC)[C@H](C)CN(Cc1ccncc1)[C@H](C)CO2,x,n,x,x,x,x
COc1ccc2cc(N3CCCC3=O)ccc2c1,n,n,n,n,85,n
CC(C)CC(=O)Nc1ccccc1-c1nnn(CC(=O)N2CCc3ccccc3C2)n1,n,n,n,n,n,n
